# Screening data as filed in PubChem BioAssay.
# Shown are actives, neighbours in structure and some others; about 3.8% of the full set was active somewhere.
# NPY2 pot ag: NPY-Y2 potentiators or agonists, primary screen, cell-based | cells expressing NPY-Y2, potentiator/agonist read-out | 220,000 tested, 0.45% active | Neuropeptide Y receptor type 2 (Homo sapiens), P49146 | activation, % at 3.6 µM; in the data active means activation above about 27%;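 further: cells stimulated with NPY near EC25 plus isoproterenol at EC100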
# Target sequence (P49146 whole entry, looked up): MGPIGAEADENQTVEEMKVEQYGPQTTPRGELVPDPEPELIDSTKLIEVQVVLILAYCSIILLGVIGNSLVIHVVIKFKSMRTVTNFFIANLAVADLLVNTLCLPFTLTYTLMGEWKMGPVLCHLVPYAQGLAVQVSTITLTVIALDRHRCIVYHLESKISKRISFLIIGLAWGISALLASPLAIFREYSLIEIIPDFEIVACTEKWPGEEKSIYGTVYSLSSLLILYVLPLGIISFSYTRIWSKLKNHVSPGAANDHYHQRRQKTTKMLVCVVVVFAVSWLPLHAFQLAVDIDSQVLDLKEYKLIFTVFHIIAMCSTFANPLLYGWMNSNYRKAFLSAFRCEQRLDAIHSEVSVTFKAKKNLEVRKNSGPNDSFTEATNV
# NPY Y1 blocker: NPY-Y1 receptor antagonists, primary screen, cell-based. Neuropeptide Y receptor type 1 (Homo sapiens), P25929. HEK293-CNG Y1 cells, membrane potential fluorescence; NPY at EC95, then isoproterenol. inhibition, % at 3.6 µM. 200,000 tested, 1% active;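 active means inhibition above the campaign mean inhibition of all tested compounds plus 3 SD, cut at about 20% in these data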
#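 Test system – HEK293 Y1/CNG channel cell line · Also added – NPY agonist 25 nM, then isoproterenol 1 µM plus Ro 20-1724 25 µM · Compound dosing – one concentration, 3.6 µM, in 0.4% DMSO · Schedule – compound incubation 1 h at room temperature, readout 45 min post-stimulation · Technique – fluorescence, membrane potential probe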
# NPY-Y2 antag: NPY-Y2 receptor antagonists, primary screen, cell-based; AID 793, 2007; 140,000 tested, 0.99% active; NPY-Y2 expressing cells, antagonist mode; inhibition, % at 2.7 µM; in the data active means inhibition above about 17%
# RAM network inh: inhibitors of the yeast RAM network, primary screen, dse1pr::URA3 reporter, 5-FOA selection | S. cerevisiae dse1pr::URA3 reporter, 5-FOA growth OD615, 2 d; analog-sensitive cbk1-as2 kinase mutant strain | 190,000 tested, 1.8% active | inhibition, % at 50 µM;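 active means inhibition above a set limit, 3 SD over mean compound inhibition, cut at about 8.4% in these data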;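 further: inhibition rescues growth on 5-FOA so higher OD means more RAM inhibition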
# NPY1 pot ag: NPY-Y1 receptor potentiators or agonists, primary screen, cell-based | Neuropeptide Y receptor type 1 (Homo sapiens), P25929 | NPY-Y1 expressing cells, potentiator/agonist activation | activation, % at 3.6 µM | 220,000 tested, 0.37% active | AID 1304, 2008; in the data active means activation above about 33%, passing the limit was not always enough;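 further: cells stimulated with NPY at EC10 then isoproterenol at EC100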
# INS promoter inh: inhibitors of insulin promoter-driven GFP, primary screen, imaging, TRM-6 cells, eGFP reporter, cell count; reporter expression induced with tamoxifen; inhibition, % at 2 µM; 130,000 tested, 0.9% active;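 active means inhibition above the mean plus 3 SD, with well images judged a real hit on visual review, cut at about 60% in these data, passing the limit was not always enough; inconclusive means inhibition over the cutoff but images rejected on review; inactive means inhibition not above the cutoff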
# Hits are given with their value; i = inactive; ? = inconclusive; nt = no result given; + = active, no number.
SMILES,NPY2 pot ag,NPY Y1 blocker,NPY-Y2 antag,RAM network inh,NPY1 pot ag,INS promoter inh
CC(=O)OC(C)(C)/C=C/C(=O)[C@](C)(O)[C@H]1[C@H](O)C[C@@]2(C)[C@@H]3CC=C4[C@H](C[C@H](O)C(=O)C4(C)C)[C@]3(C)C(=O)C[C@]12C,i,108.1,i,i,i,i
CC(C)(C)c1ccc(O)c(CN2CCN(c3ccccc3)CC2)c1,i,i,i,i,i,82.3
O=C(c1ccccc1F)c1cn(Cc2ccccc2)c2ccccc12,i,i,i,11.1,i,i
Cc1cc(/C=C2\C(=O)NC(=O)N(c3ccc(Br)cc3)C2=O)c(C)n1C,i,i,nt,10.7,i,nt
CC1CCC(C(=O)NC(C(=O)N2CCC3(CC2)OCCO3)C(C)C)CC1 (configuration not stated),i,i,i,i,i,i
O=P(N1CCCCC1)(N1CCCCC1)C(Cl)(Cl)Cl,i,i,i,i,i,i
Oc1ccc(/C=N/NP(=S)(c2ccccc2)c2ccccc2)c(O)c1O,i,i,i,i,i,i
CCCNC(=O)c1c(N)n(CC2CCCO2)c2nc3ccccc3nc12 (configuration not stated),i,i,i,i,i,nt
Cc1cc(C)cc(N2C(=O)NC(=O)/C(=C\c3cccn3-c3ccc(Cl)cc3)C2=O)c1,i,i,i,i,i,nt
N#CC(C#N)=NNc1ccc(-n2ccc(C(F)(F)F)n2)cc1,68.5,nt,nt,nt,55.4,nt
Cc1cc(C)cc(N2C(=O)NC(=O)/C(=C\c3cccn3-c3ccccc3)C2=O)c1,i,i,i,9.8,i,i
Fc1ccc(C2=CCN(C(c3ccc(Cl)cc3)c3nnnn3Cc3ccccc3)CC2)cc1 (configuration not stated),i,i,i,i,i,nt
Cc1c(C(=O)N2CCC3(CC2)OCCO3)oc2ccccc12,i,i,i,i,i,i
Cc1cc(/C=C2/C(=O)NC(=O)N(c3ccc(Br)cc3)C2=O)c(C)n1C,i,nt,nt,nt,i,nt
CC1CN(CCc2ccccc2)CC(C)O1 (configuration not stated),i,i,i,i,i,70.3
CN1CCN(c2ccc([N+](=O)[O-])c3cccnc23)CC1,i,i,i,i,i,nt
COC(=O)C(O)(c1ccc(NC(=S)NC(=O)c2ccc(Cl)cc2Cl)c(C)c1)C(F)(F)F (configuration not stated),i,i,i,9.3,i,i
Cc1ccc(N)c(C(=O)c2ccccc2)c1,103.5,i,i,i,97.8,i
CCN1/C(=C\C=C\C2=[N+](CC)c3ccccc3C2(C)C)C(C)(C)c2ccccc21,i,+,+,i,i,i
CC(=O)Nc1ccccc1OP1(=O)COc2ccccc2OC1,i,i,i,i,i,76.9
O=c1cc(CN2CC=C(c3ccccc3)CC2)c2c(ccc3ccccc32)o1,63.6,i,i,i,69.7,i
COc1cc(/C=C(/C)[N+](=O)[O-])ccc1OCc1ccccc1Cl,i,i,i,i,i,i
CN1CCN(Cc2cc(C(C)(C)C)c(O)c(C(C)(C)C)c2)CC1,50.5,i,i,i,77.4,i
O=[N+]([O-])c1ccc(N2CCNCC2)c2ncccc12,46.5,i,i,i,74.1,i
O=C1CC(C(=O)N2CCC3(CC2)OCCO3)CN1CCc1ccccc1 (configuration not stated),i,i,i,i,i,80.0
SMILES,NPY2 pot ag,NPY Y1 blocker,NPY-Y2 antag,RAM network inh,NPY1 pot ag,INS promoter inh
CCOC(=O)c1c(-n2c(C)cc(C=C3C(=O)NC(=S)NC3=O)c2C)sc2c1CCCC2,i,i,i,11.0,i,i
CSc1ccc(C(c2c(O)c3ccccc3oc2=O)c2c(C)n(C)n(-c3ccccc3)c2=O)cc1 (configuration not stated),i,i,nt,i,i,?
CC(=O)CC(c1ccccc1[N+](=O)[O-])c1c(O)c2ccccc2oc1=O (configuration not stated),i,nt,nt,nt,i,nt
CCOC(=O)/C(CCCN(CC)CC)=N\O,i,i,i,i,i,nt
C[C@@H]1O[C@@H](O[C@H]2C[C@@H](O)[C@]3(CO)[C@H]4[C@H](O)C[C@]5(C)[C@@H](C6COC(=O)C6)CC[C@]5(O)[C@@H]4CC[C@]3(O)C2)[C@H](O)[C@H](O)[C@H]1O (some centres not stated),i,45.9,23.7,i,i,i
CC(C)OCCCNC(=O)c1c(N)n(CC2CCCO2)c2nc3ccccc3nc12 (configuration not stated),i,25.1,22.8,i,i,i
Clc1ccccc1CN1CCN(c2ccccc2)CC1,i,i,i,i,i,i
COC(=O)C1=C(N)Oc2c(c(=O)oc3ccccc23)C1c1cccnc1 (configuration not stated),i,i,i,i,i,i
COc1ccccc1Cn1c(SCC(=O)C(C)(C)C)nc2cc(C(=O)N3CCC4(CC3)OCCO4)ccc2c1=O,i,i,nt,11.2,i,i
O=C1NC(=O)C(CCc2ccncc2)(CCc2ccncc2)C(=O)N1Cc1ccccc1,i,i,nt,i,i,nt
O=S(=O)(c1ccc(F)cc1)N1CCCC1c1cccnc1 (configuration not stated),i,nt,nt,nt,i,nt
CCCCCc1nc2ccccc2c(=O)n1-c1ccc(Cl)cc1[N+](=O)[O-],i,i,i,i,i,i
Oc1ccccc1/C=N/NP(=S)(c1ccccc1)c1ccccc1,i,i,nt,8.6,i,nt
CN1CCN(Cc2ccc(N)cc2)CC1,i,i,nt,i,i,nt
CCOc1ccc(N=Cc2c(O)n(-c3cc(C)cc(C)c3)c(=O)[nH]c2=O)cc1,i,nt,nt,nt,i,nt
CSc1nnc(OC(=O)N(C)C)n1-c1ccc(Cl)cc1,i,nt,nt,nt,i,nt
N#CC(c1ccccc1)N1CCOCC1 (configuration not stated),i,nt,nt,nt,i,nt
CC1=C(C(=O)N2CCC3(CC2)OCCO3)C2(CCC(C)CC2)OC1=O (configuration not stated),i,i,i,i,i,72.8
Fc1ccc(Cn2nnnc2C(c2ccc(Cl)cc2)N2CC=C(c3ccc(F)cc3)CC2)cc1 (configuration not stated),i,i,i,10.2,i,i
O=c1c2ccccc2nc(C[n+]2ccccc2)n1-c1cccc(C(F)(F)F)c1,i,i,nt,i,i,nt
CCOC(=O)C(O)(c1ccc(NC(=S)NC(=O)c2ccc(Cl)cc2Cl)c(C)c1)C(F)(F)F (configuration not stated),i,i,i,i,i,i
Cc1c(C(c2ccc(Br)cc2)c2c(O)c3ccccc3oc2=O)c(=O)n(-c2ccccc2)n1C (configuration not stated),i,i,nt,10.3,i,i
